Data from ChEMBL document CHEMBL1156197, “Design, synthesis and evaluation of novel 2-thiophen-5-yl-3H-quinazolin-4-one analogues as inhibitors of transcription factors NF-kappaB and AP-1 mediated transcriptional activation: Their possible utilization as anti-inflammatory and anti-cancer agents” (Bioorg Med Chem, 2010).
Active and inactive are the calls of the source. The rule behind the calls is not given here.

target: Transcription factor Jun (Homo sapiens) (UniProt P05412); test: Inhibition of AP-1 expressed in HEK293 cells assessed as PMA-stimulated transcriptional activation at 10 uM treated 24 hrs before PMA challenge measured after 20 to 24 hrs by luciferase reporter gene assay; assay type: cell-based; conditions: not given
Outline: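 HEK-293 cells stably carrying a minimal-promoter luciferase construct with tandem AP-1 elements (TGACTAA) were plated at 5 × 10⁴ cells/well and held 24 h at 37 °C in 5% CO₂. Compounds in 0.1% DMSO (10 µM–1 nM) were added to replicate wells for 24 h. Cells were then stimulated with PMA for 20–24 h and read with Bright-Glo luminescence. Mean RLU was normalized to the maximal control; IC50 came from a six-point dose response.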

Transcription factor Jun (Homo sapiens), sequence (P05412 whole entry): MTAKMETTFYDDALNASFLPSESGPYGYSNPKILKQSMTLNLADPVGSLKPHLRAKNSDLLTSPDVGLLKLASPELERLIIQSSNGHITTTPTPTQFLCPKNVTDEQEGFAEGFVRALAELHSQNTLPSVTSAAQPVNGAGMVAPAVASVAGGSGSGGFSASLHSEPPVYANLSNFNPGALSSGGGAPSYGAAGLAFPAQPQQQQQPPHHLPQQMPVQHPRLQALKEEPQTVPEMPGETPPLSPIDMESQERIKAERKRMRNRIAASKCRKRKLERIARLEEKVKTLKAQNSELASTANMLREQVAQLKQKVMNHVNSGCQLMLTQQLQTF

| inhibition [%] | Structure (SMILES) |
| --- | --- |
| 84 | CC(=O)c1ccc(-n2c(-c3cc(-c4ccncc4)c(N4CCOCC4)s3)nc3ccccc3c2=O)cc1 |
| 33 | COc1ccccc1-n1c(-c2cc(-c3ccc(S(C)(=O)=O)cc3)c(N3CCOCC3)s2)nc2ccccc2c1=O |
| 52 | Cc1ccccc1-n1c(-c2cc(-c3ccc(S(C)(=O)=O)cc3)c(N3CCOCC3)s2)nc2ccccc2c1=O |
| 7 | CS(=O)(=O)c1ccc(-c2cc(-c3nc4ccccc4c(=O)n3-c3ccc(Cl)cc3)sc2N2CCOCC2)cc1 |
| 35 | CC(=O)Nc1ccc(-c2cc(-c3nc4ccccc4c(=O)n3-c3ccc(C)cc3)sc2N2CCOCC2)cc1 |
| 31 | CC(=O)c1ccc(-n2c(-c3cc(-c4ccc(S(C)(=O)=O)cc4)c(N4CCOCC4)s3)nc3ccccc3c2=O)cc1 |
| 10 | COc1ccc(-n2c(-c3cc(-c4ccc(S(C)(=O)=O)cc4)c(N4CCOCC4)s3)nc3ccccc3c2=O)cc1 |

The remaining lines, values behind:

| Structure (SMILES) | inhibition [%] |
| --- | --- |
| CSc1ccc(-c2cc(-c3nc4ccccc4c(=O)n3-c3ccccc3C)sc2N2CCOCC2)cc1 | 13 |
| O=c1c2ccccc2nc(-c2cc(-c3ccncc3)c(N3CCOCC3)s2)n1-c1ccccc1 | 38 |
| Cc1cccc(-n2c(-c3cc(-c4ccncc4)c(N4CCOCC4)s3)nc3ccccc3c2=O)c1 | 35 |
| O=c1c2ccccc2nc(-c2cc(-c3ccncc3)c(N3CCOCC3)s2)n1-c1ccc(Cl)cc1 | 32 |
| Cc1ccccc1-n1c(-c2cc(-c3ccc(Cl)cc3)c(N3CCOCC3)s2)nc2ccccc2c1=O | 32 |
| O=c1c2ccccc2nc(-c2cc(-c3ccncc3)c(N3CCOCC3)s2)n1-c1ccccc1Cl | 35 |
| O=c1c2ccccc2nc(-c2cc(-c3ccc(Cl)cc3)c(N3CCOCC3)s2)n1-c1ccccc1 | 0 |
| Cc1ccc(-n2c(-c3cc(-c4ccccc4)c(N4CCOCC4)s3)nc3ccccc3c2=O)cc1 | 17 |
| CC(=O)Nc1ccc(-c2cc(-c3nc4ccccc4c(=O)n3-c3ccc(Cl)cc3)sc2N2CCOCC2)cc1 | 17 |
| O=c1c2ccccc2nc(-c2cc(-c3ccc(Cl)cc3)c(N3CCOCC3)s2)n1-c1ccc(Cl)cc1 | 14 |
| O=c1c2ccccc2nc(-c2cc(-c3ccccc3)c(N3CCOCC3)s2)n1-c1ccccc1 | 11 |
| O=c1c2ccccc2nc(-c2cc(-c3ccccc3)c(N3CCOCC3)s2)n1-c1ccc(Cl)cc1 | 23 |

tested on: LNCaP; test: Cytotoxicity against human LNCAP cells; assay type: functional, cell-based; conditions: not given

| Structure (SMILES) | Activity |
| --- | --- |
| CC(=O)c1ccc(-n2c(-c3cc(-c4ccncc4)c(N4CCOCC4)s3)nc3ccccc3c2=O)cc1 | Active |

tested on: Mus musculus; test: Inhibition of LPS-stimulated NF-kappaB activation in transgenic FVB mouse assessed as decrease in NF-kappaB activity at 50 mg/kg, po QD for 3 days before LPS challenge measured after 3 hrs by bioluminescence based luciferase reporter gene assay relative to control; assay type: functional; parameters: scale not given: the % may be the effect or the level left; conditions: not given

| Structure (SMILES) | Activity [%] |
| --- | --- |
| CC(=O)c1ccc(-n2c(-c3cc(-c4ccncc4)c(N4CCOCC4)s3)nc3ccccc3c2=O)cc1 | 43 |

tested on: Rattus norvegicus; test: Antiinflammatory activity against carrageenan-induced paw edema in Sprague-Dawley rat assessed as reduction in paw volume at 50 mg/kg, po dosed 1 hr before carrageenan challenge measured after 3 hrs by plethysmometry; assay type: functional; parameters: scale not given: the % may be the effect or the level left; conditions: not given

| Structure (SMILES) | Activity [%] |
| --- | --- |
| CC(=O)c1ccc(-n2c(-c3cc(-c4ccncc4)c(N4CCOCC4)s3)nc3ccccc3c2=O)cc1 | 81 |
| O=c1c2ccccc2nc(-c2cc(-c3ccncc3)c(N3CCOCC3)s2)n1-c1ccc(Cl)cc1 | 52 |
| COc1ccccc1-n1c(-c2cc(-c3ccc(S(C)(=O)=O)cc3)c(N3CCOCC3)s2)nc2ccccc2c1=O | 63 |
| O=c1c2ccccc2nc(-c2cc(-c3ccncc3)c(N3CCOCC3)s2)n1-c1ccccc1Cl | 43 |
| COc1ccc(-n2c(-c3cc(-c4ccc(S(C)(=O)=O)cc4)c(N4CCOCC4)s3)nc3ccccc3c2=O)cc1 | 53 |

tested on: not listed separately; test: Inhibition of NF-kappaB expressed in HEK293 cells assessed as inhibition of TNF-alpha-stimulated transcriptional activation treated 24 hrs before TNFalpha challenge measured after 20 to 24 hrs by luciferase reporter gene assay; assay type: cell-based; conditions: not given
Outline: (§1)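 Compounds in 0.1% DMSO (10 µM–1 nM) were added to replicate wells for 24 h. Cells were then stimulated with TNF-α for 20–24 h and read with Bright-Glo luciferase. Mean RLU was normalized to the maximal control; IC50 came from a six-point dose response.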

| IC50 [µM] | Structure (SMILES) |
| --- | --- |
| 10 | CC(=O)c1ccc(-n2c(-c3cc(-c4ccncc4)c(N4CCOCC4)s3)nc3ccccc3c2=O)cc1 |
| 9.2 | COc1ccccc1-n1c(-c2cc(-c3ccc(S(C)(=O)=O)cc3)c(N3CCOCC3)s2)nc2ccccc2c1=O |
| 26 | COc1ccc(-n2c(-c3cc(-c4ccc(S(C)(=O)=O)cc4)c(N4CCOCC4)s3)nc3ccccc3c2=O)cc1 |

More lines, now with the values behind:

| Structure (SMILES) | IC50 [µM] |
| --- | --- |
| O=c1c2ccccc2nc(-c2cc(-c3ccncc3)c(N3CCOCC3)s2)n1-c1ccc(Cl)cc1 | 11.4 |
| O=c1c2ccccc2nc(-c2cc(-c3ccncc3)c(N3CCOCC3)s2)n1-c1ccccc1Cl | 10.3 |

tested on: HEK293; test: Cytotoxicity against TNF-alpha-stimulated HEK293 cells at 10 uM treated 24 hrs before TNFalpha challenge measured after 20 to 24 hrs; assay type: cell-based; conditions: human, hek293, 10 µM

| Structure (SMILES) | Activity |
| --- | --- |
| CSc1ccc(-c2cc(-c3nc4ccccc4c(=O)n3-c3ccccc3C)sc2N2CCOCC2)cc1 | Non-toxic |
| CC(=O)c1ccc(-n2c(-c3cc(-c4ccncc4)c(N4CCOCC4)s3)nc3ccccc3c2=O)cc1 | Non-toxic |
| O=c1c2ccccc2nc(-c2cc(-c3ccncc3)c(N3CCOCC3)s2)n1-c1ccccc1 | Non-toxic |
| Cc1cccc(-n2c(-c3cc(-c4ccncc4)c(N4CCOCC4)s3)nc3ccccc3c2=O)c1 | Non-toxic |
| O=c1c2ccccc2nc(-c2cc(-c3ccncc3)c(N3CCOCC3)s2)n1-c1ccc(Cl)cc1 | Non-toxic |
| Cc1ccccc1-n1c(-c2cc(-c3ccc(Cl)cc3)c(N3CCOCC3)s2)nc2ccccc2c1=O | Non-toxic |
| COc1ccccc1-n1c(-c2cc(-c3ccc(S(C)(=O)=O)cc3)c(N3CCOCC3)s2)nc2ccccc2c1=O | Non-toxic |
| Cc1ccccc1-n1c(-c2cc(-c3ccc(S(C)(=O)=O)cc3)c(N3CCOCC3)s2)nc2ccccc2c1=O | Non-toxic |
| O=c1c2ccccc2nc(-c2cc(-c3ccncc3)c(N3CCOCC3)s2)n1-c1ccccc1Cl | Non-toxic |
| O=c1c2ccccc2nc(-c2cc(-c3ccc(Cl)cc3)c(N3CCOCC3)s2)n1-c1ccccc1 | Non-toxic |
| CS(=O)(=O)c1ccc(-c2cc(-c3nc4ccccc4c(=O)n3-c3ccc(Cl)cc3)sc2N2CCOCC2)cc1 | Non-toxic |
| Cc1ccc(-n2c(-c3cc(-c4ccccc4)c(N4CCOCC4)s3)nc3ccccc3c2=O)cc1 | Non-toxic |
| CC(=O)Nc1ccc(-c2cc(-c3nc4ccccc4c(=O)n3-c3ccc(Cl)cc3)sc2N2CCOCC2)cc1 | Non-toxic |
| CC(=O)Nc1ccc(-c2cc(-c3nc4ccccc4c(=O)n3-c3ccc(C)cc3)sc2N2CCOCC2)cc1 | Non-toxic |
| CC(=O)c1ccc(-n2c(-c3cc(-c4ccc(S(C)(=O)=O)cc4)c(N4CCOCC4)s3)nc3ccccc3c2=O)cc1 | Non-toxic |
| O=c1c2ccccc2nc(-c2cc(-c3ccc(Cl)cc3)c(N3CCOCC3)s2)n1-c1ccc(Cl)cc1 | Non-toxic |
| COc1ccc(-n2c(-c3cc(-c4ccc(S(C)(=O)=O)cc4)c(N4CCOCC4)s3)nc3ccccc3c2=O)cc1 | Non-toxic |
| O=c1c2ccccc2nc(-c2cc(-c3ccccc3)c(N3CCOCC3)s2)n1-c1ccccc1 | Non-toxic |
| O=c1c2ccccc2nc(-c2cc(-c3ccccc3)c(N3CCOCC3)s2)n1-c1ccc(Cl)cc1 | Non-toxic |

tested on: PC-3; test: Cytotoxicity against human PC3 cells; assay type: functional, cell-based; conditions: not given

| Structure (SMILES) | Activity |
| --- | --- |
| CC(=O)c1ccc(-n2c(-c3cc(-c4ccncc4)c(N4CCOCC4)s3)nc3ccccc3c2=O)cc1 | Active |

tested on: TCC-SUP; test: Cytotoxicity against human TCCSUP cells; assay type: functional, cell-based; conditions: not given

| Structure (SMILES) | Activity |
| --- | --- |
| CC(=O)c1ccc(-n2c(-c3cc(-c4ccncc4)c(N4CCOCC4)s3)nc3ccccc3c2=O)cc1 | Active |

tested on: HEK293; test: Inhibition of NF-kappaB expressed in HEK293 cells assessed as inhibition of TNF-alpha-stimulated transcriptional activation at 10 uM treated 24 hrs before TNFalpha challenge measured after 20 to 24 hrs by luciferase reporter gene assay; assay type: cell-based; conditions: not given; outline: as §1

| Structure (SMILES) | inhibition [%] |
| --- | --- |
| CSc1ccc(-c2cc(-c3nc4ccccc4c(=O)n3-c3ccccc3C)sc2N2CCOCC2)cc1 | 15 |
| CC(=O)c1ccc(-n2c(-c3cc(-c4ccncc4)c(N4CCOCC4)s3)nc3ccccc3c2=O)cc1 | 66 |
| O=c1c2ccccc2nc(-c2cc(-c3ccncc3)c(N3CCOCC3)s2)n1-c1ccccc1 | 30 |
| Cc1cccc(-n2c(-c3cc(-c4ccncc4)c(N4CCOCC4)s3)nc3ccccc3c2=O)c1 | 42 |
| O=c1c2ccccc2nc(-c2cc(-c3ccncc3)c(N3CCOCC3)s2)n1-c1ccc(Cl)cc1 | 68 |
| Cc1ccccc1-n1c(-c2cc(-c3ccc(Cl)cc3)c(N3CCOCC3)s2)nc2ccccc2c1=O | 1 |
| COc1ccccc1-n1c(-c2cc(-c3ccc(S(C)(=O)=O)cc3)c(N3CCOCC3)s2)nc2ccccc2c1=O | 55 |
| Cc1ccccc1-n1c(-c2cc(-c3ccc(S(C)(=O)=O)cc3)c(N3CCOCC3)s2)nc2ccccc2c1=O | 51 |
| O=c1c2ccccc2nc(-c2cc(-c3ccncc3)c(N3CCOCC3)s2)n1-c1ccccc1Cl | 80 |
| O=c1c2ccccc2nc(-c2cc(-c3ccc(Cl)cc3)c(N3CCOCC3)s2)n1-c1ccccc1 | 0 |
| CS(=O)(=O)c1ccc(-c2cc(-c3nc4ccccc4c(=O)n3-c3ccc(Cl)cc3)sc2N2CCOCC2)cc1 | 0 |
| Cc1ccc(-n2c(-c3cc(-c4ccccc4)c(N4CCOCC4)s3)nc3ccccc3c2=O)cc1 | 0 |
| CC(=O)Nc1ccc(-c2cc(-c3nc4ccccc4c(=O)n3-c3ccc(Cl)cc3)sc2N2CCOCC2)cc1 | 0 |
| CC(=O)Nc1ccc(-c2cc(-c3nc4ccccc4c(=O)n3-c3ccc(C)cc3)sc2N2CCOCC2)cc1 | 4 |
| CC(=O)c1ccc(-n2c(-c3cc(-c4ccc(S(C)(=O)=O)cc4)c(N4CCOCC4)s3)nc3ccccc3c2=O)cc1 | 46 |
| O=c1c2ccccc2nc(-c2cc(-c3ccc(Cl)cc3)c(N3CCOCC3)s2)n1-c1ccc(Cl)cc1 | 0 |
| COc1ccc(-n2c(-c3cc(-c4ccc(S(C)(=O)=O)cc4)c(N4CCOCC4)s3)nc3ccccc3c2=O)cc1 | 60 |
| O=c1c2ccccc2nc(-c2cc(-c3ccccc3)c(N3CCOCC3)s2)n1-c1ccccc1 | 0 |
| O=c1c2ccccc2nc(-c2cc(-c3ccccc3)c(N3CCOCC3)s2)n1-c1ccc(Cl)cc1 | 0 |
